Measured values published in ChEMBL document CHEMBL1629690, “Development of hexadecyloxypropyl tenofovir (CMX157) for treatment of infection caused by wild-type and nucleoside/nucleotide-resistant HIV” (Antimicrob Agents Chemother, 2010).

These molecules were tested on Human immunodeficiency virus 1 (assay: Antiviral activity against HIV1 isolate 204 harboring reverse transcriptase M41L/L210W/T215Y/M184V mutant gene by phenosense assay relative to wild type). Conditions: not given.
Format: functional
How it was run: (§1)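 PhenoSense HIV recombinant virus assay: patient-derived HIV-1 with major NRTI resistance mutations tested against increasing drug concentrations to give inhibition curves. EC50 is the concentration giving 50% inhibition. Fold change is the test recombinant EC50 divided by the EC50 of a drug-sensitive wild-type reference virus. Panel of 30 NRTI-resistant isolates plus two wild-type viruses.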

SMILES	fold change (FC)
O=c1[nH]cnc2c1ncn2[C@H]1CC[C@@H](CO)O1 [DIDANOSINE]	1.6

The molecules below were run on Human immunodeficiency virus 1 (assay: Antiviral activity against HIV1 isolate 180 harboring reverse transcriptase K65R mutant gene obtained as site-directed mutant of NL4-3 by phenosense assay relative to wild type). Conditions: not given.
Format: functional
How it was run: (§2)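 Recombinant-virus PhenoSense HIV assay run on a panel of 30 NRTI-resistant HIV-1 mutants and two wild-type viruses. Each virus is tested across increasing drug concentrations to give an inhibition curve and EC50. Fold change is the test recombinant EC50 divided by the EC50 of the drug-sensitive wild-type reference virus.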

SMILES	fold change (FC)
O=c1[nH]cnc2c1ncn2[C@H]1CC[C@@H](CO)O1 [DIDANOSINE]	2

The molecules below were run on Human immunodeficiency virus 1 (assay: Antiviral activity against HIV1 isolate 200 harboring reverse transcriptase M41L/L210W/T215Y mutant gene by phenosense assay). Conditions: Human immunodeficiency virus 1, isolate 200.
Format: functional, organism-based
How it was run: as §2

SMILES	EC50 [µM]
O=c1[nH]cnc2c1ncn2[C@H]1CC[C@@H](CO)O1 [DIDANOSINE]	7.5

These molecules were tested on Human immunodeficiency virus 1 (assay: Antiviral activity against HIV1 isolate 162 harboring reverse transcriptase A62V/V75I/F77L/Y115F/F116Y/Q151M/M184V mutant gene by phenosense assay). Conditions: Human immunodeficiency virus 1, isolate 162.
Format: functional, organism-based
How it was run: as §2

SMILES	EC50 [µM]
O=c1[nH]cnc2c1ncn2[C@H]1CC[C@@H](CO)O1 [DIDANOSINE]	58

The molecules below were run on Human immunodeficiency virus 1 (assay: Antiviral activity against HIV1 isolate 217 harboring reverse transcriptase D67N/K70E/M184V mutant gene by phenosense assay relative to wild type). Conditions: not given.
Format: functional
How it was run: as §1

SMILES	fold change (FC)
O=c1[nH]cnc2c1ncn2[C@H]1CC[C@@H](CO)O1 [DIDANOSINE]	1.3

What follows are molecules tested on Human immunodeficiency virus 1 (assay: Antiviral activity against HIV1 isolate 217 harboring reverse transcriptase D67N/K70E/M184V mutant gene by phenosense assay). Conditions: Human immunodeficiency virus 1, isolate 217.
Format: functional, organism-based
How it was run: as §1

SMILES	EC50 [µM]
O=c1[nH]cnc2c1ncn2[C@H]1CC[C@@H](CO)O1 [DIDANOSINE]	7.3

What follows are molecules tested on Human immunodeficiency virus 1 (assay: Antiviral activity against HIV1 isolate 201 harboring reverse transcriptase M41L/L210W/T215Y mutant gene by phenosense assay relative to wild type). Conditions: not given.
Format: functional
How it was run: as §1

SMILES	fold change (FC)
O=c1[nH]cnc2c1ncn2[C@H]1CC[C@@H](CO)O1 [DIDANOSINE]	1.1

These molecules were tested on Human immunodeficiency virus 1 (assay: Antiviral activity against HIV1 isolate 212 harboring reverse transcriptase L210W/T215Y mutant gene by phenosense assay). Conditions: Human immunodeficiency virus 1, isolate 212.
Format: functional, organism-based
How it was run: as §1

SMILES	EC50 [µM]
O=c1[nH]cnc2c1ncn2[C@H]1CC[C@@H](CO)O1 [DIDANOSINE]	5.5

The molecules below were run on Human immunodeficiency virus 1 (assay: Antiviral activity against HIV1 isolate 157 harboring reverse transcriptase L74V/M184V mutant gene by phenosense assay). Conditions: Human immunodeficiency virus 1, isolate 157.
Format: functional, organism-based
How it was run: as §2

SMILES	EC50 [µM]
O=c1[nH]cnc2c1ncn2[C@H]1CC[C@@H](CO)O1 [DIDANOSINE]	11

What follows are molecules tested on Human immunodeficiency virus 1 (assay: Antiviral activity against HIV1 isolate 220 harboring reverse transcriptase K70E/M184V mutant gene by phenosense assay relative to wild type). Conditions: not given.
Format: functional
How it was run: as §1

SMILES	fold change (FC)
O=c1[nH]cnc2c1ncn2[C@H]1CC[C@@H](CO)O1 [DIDANOSINE]	1.8

Each molecule was assayed on Human immunodeficiency virus 1 (assay: Antiviral activity against HIV1 isolate 211 harboring reverse transcriptase D67N/K70R/T215F/K219E/M184V mutant gene by phenosense assay). Conditions: Human immunodeficiency virus 1, isolate 211.
Format: functional, organism-based
How it was run: as §1

SMILES	EC50 [µM]
O=c1[nH]cnc2c1ncn2[C@H]1CC[C@@H](CO)O1 [DIDANOSINE]	8.7

These molecules were tested on Human immunodeficiency virus 1 (assay: Antiviral activity against HIV1 isolate 180 harboring reverse transcriptase K65R mutant gene obtained as site-directed mutant of NL4-3 by phenosense assay). Conditions: Human immunodeficiency virus 1, isolate 180.
Format: functional, organism-based
How it was run: as §2

SMILES	EC50 [µM]
O=c1[nH]cnc2c1ncn2[C@H]1CC[C@@H](CO)O1 [DIDANOSINE]	11

The molecules below were run on Human immunodeficiency virus 1 (assay: Antiviral activity against HIV1 isolate 063 harboring reverse transcriptase M41L/D67N/K70R/M184V/L210W/T215Y/K219E mutant gene by phenosense assay relative to wild type). Conditions: not given.
Format: functional
How it was run: as §2

SMILES	fold change (FC)
O=c1[nH]cnc2c1ncn2[C@H]1CC[C@@H](CO)O1 [DIDANOSINE]	2.1

These molecules were tested on Human immunodeficiency virus 1 (assay: Antiviral activity against HIV1 isolate 071 harboring reverse transcriptase 65R/S68N/184V mutant gene by phenosense assay). Conditions: Human immunodeficiency virus 1, isolate 071.
Format: functional, organism-based
How it was run: as §2

SMILES	EC50 [µM]
O=c1[nH]cnc2c1ncn2[C@H]1CC[C@@H](CO)O1 [DIDANOSINE]	14

The molecules below were run on Human immunodeficiency virus 1 (assay: Antiviral activity against HIV1 isolate 057 expressing wild type reverse transcriptase gene by phenosense assay). Conditions: Human immunodeficiency virus 1, isolate 057.
Format: functional, organism-based
How it was run: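 In the PhenoSense recombinant virus assay, virus was tested against increasing drug concentrations. EC50 came from the inhibition curve and was compared with a drug-sensitive reference virus.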

SMILES	EC50 [µM]
O=c1[nH]cnc2c1ncn2[C@H]1CC[C@@H](CO)O1 [DIDANOSINE]	5.6

Each molecule was assayed on Human immunodeficiency virus 1 (assay: Antiviral activity against HIV1 isolate 060 harboring reverse transcriptase M41L/D67N/K70R/L210W/T215Y/K219E mutant gene by phenosense assay). Conditions: Human immunodeficiency virus 1, isolate 060.
Format: functional, organism-based
How it was run: as §2

SMILES	EC50 [µM]
O=c1[nH]cnc2c1ncn2[C@H]1CC[C@@H](CO)O1 [DIDANOSINE]	8.9

The molecules below were run on Human immunodeficiency virus 1 (assay: Antiviral activity against HIV1 isolate 066 harboring reverse transcriptase 184V mutant gene by phenosense assay relative to wild type). Conditions: not given.
Format: functional
How it was run: as §2

SMILES	fold change (FC)
O=c1[nH]cnc2c1ncn2[C@H]1CC[C@@H](CO)O1 [DIDANOSINE]	1.4
